Values after ≈ are worked out from the molar mass of the structure shown.
How the values were obtained:
Ralstonia solanacearum [1] = assay: Antibacterial activity against Ralstonia solanacearum assessed as growth inhibition by turbidometer test (beneficial crop tobacco plant); type: functional, organism-based
Ralstonia solanacearum [2] = assay: Antibacterial activity against Ralstonia solanacearum assessed as growth inhibition at 200 ug/ml by turbidometer test (beneficial crop tobacco plant); type: functional
Ralstonia solanacearum [3] = assay: Antibacterial activity against Ralstonia solanacearum assessed as growth inhibition at 500 ug/ml by turbidometer test (beneficial crop tobacco plant); type: functional
Ralstonia solanacearum [4] = assay: Antibacterial activity against Ralstonia solanacearum in tobacco plant assessed as plant morbidity at 500 ug/ml measured after 14 days of spraying under green house conditions; type: functional
How it was run: (§1)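 Tobacco seedlings were raised by floating cultivation at 25 °C for 30 d, then transplanted at about the three-leaf stage into pots of 500 g soil, one plant per pot. Plants were sprayed with compound solutions. Morbidity and disease index were recorded per a standard disease investigation and classification protocol at 7, 14 and 21 d, with blank and negative controls.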

Ralstonia solanacearum [5] = assay: Antibacterial activity against Ralstonia solanacearum in tobacco plant assessed as control efficacy at 500 ug/ml measured after 21 days of spraying under green house conditions; type: functional; how it was run: as §1
Ralstonia solanacearum [6] = assay: Antibacterial activity against Ralstonia solanacearum in tobacco plant assessed as control efficacy at 500 ug/ml measured after 14 days of spraying under green house conditions; type: functional; how it was run: as §1
Ralstonia solanacearum [7] = assay: Antibacterial activity against Ralstonia solanacearum in tobacco plant assessed as plant morbidity at 500 ug/ml measured after 21 days of spraying under green house conditions; type: functional; how it was run: as §1
Ralstonia solanacearum [8] = assay: Antibacterial activity against Ralstonia solanacearum in tobacco plant assessed as control efficacy at 500 ug/ml measured after 7 days of spraying under green house conditions; type: functional; how it was run: as §1
Ralstonia solanacearum [9] = assay: Antibacterial activity against Ralstonia solanacearum in tobacco plant assessed as disease index at 500 ug/ml measured after 14 days of spraying under green house conditions; type: functional; how it was run: as §1
Ralstonia solanacearum [10] = assay: Antibacterial activity against Ralstonia solanacearum in tobacco plant assessed as disease index at 500 ug/ml measured after 7 days of spraying under green house conditions; type: functional; how it was run: as §1
Ralstonia solanacearum [11] = assay: Antibacterial activity against Ralstonia solanacearum in tobacco plant assessed as disease index at 500 ug/ml measured after 21 days of spraying under green house conditions; type: functional; how it was run: as §1
Ralstonia solanacearum [12] = assay: Antibacterial activity against Ralstonia solanacearum in tobacco plant assessed as plant morbidity at 500 ug/ml measured after 7 days of spraying under green house conditions; type: functional; how it was run: as §1
Ralstonia solanacearum [13] = assay: Antibacterial activity against Ralstonia solanacearum in tobacco field assessed as inhibition of disease at 405 g/ha measured after 7 days of spraying; type: functional
How it was run: (§2)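 Field trial with foliar spraying, scored 7, 14 and 21 d after treatment. Disease index = (4W + 3X + 2Y + Y)/4A from the plant disease classification sums. Inhibition % = (CK − PT1)/CK × 100, where CK is an untreated blank field. Statistics by ANOVA.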

Ralstonia solanacearum [14] = assay: Antibacterial activity against Ralstonia solanacearum in tobacco field assessed as inhibition of disease at 405 g/ha measured after 21 days of spraying; type: functional; how it was run: as §2
Ralstonia solanacearum [15] = assay: Antibacterial activity against Ralstonia solanacearum in tobacco field assessed as inhibition of disease at 405 g/ha measured after 14 days of spraying; type: functional; how it was run: as §2
Ralstonia solanacearum [16] = assay: Antibacterial activity against Ralstonia solanacearum in tobacco field assessed as inhibition of disease at 540 g/ha measured after 14 days of spraying; type: functional, organism-based; how it was run: as §2
Ralstonia solanacearum [17] = assay: Antibacterial activity against Ralstonia solanacearum in tobacco field assessed as inhibition of disease at 540 g/ha measured after 21 days of spraying; type: functional, organism-based; how it was run: as §2
Ralstonia solanacearum [18] = assay: Antibacterial activity against Ralstonia solanacearum in tobacco field assessed as inhibition of disease at 540 g/ha measured after 7 days of spraying; type: functional, organism-based; how it was run: as §2
[19] = Ralstonia solanacearum, read-out: EC50

Question: Which EC50 (Ralstonia solanacearum [1]) does the source give for COPPER HYDROXIDE [listing 1 of 2 here] here?
Answer: Its EC50 is 45.9 µg/mL.

Question: CCS(=O)(=O)c1nnc(-c2cccc(F)c2)o1 was tested. Which inhibition at 200 µg/mL (Ralstonia solanacearum [2]) did it give?
Answer: Its inhibition at 200 µg/mL is 100%.

Question: What about the EC50 (Ralstonia solanacearum [1]; [19]) of the same molecule?
Answer: The EC50 was 47.9 µg/mL (≈ 187 µM).

Question: What about the inhibition at 500 µg/mL (Ralstonia solanacearum [3]) of the same molecule?
Answer: Its inhibition at 500 µg/mL is 100%.

Question: Which inhibition at 200 µg/mL (Ralstonia solanacearum [2]) does the source give for CS(=O)(=O)c1nnc(-c2ccc(Cl)c([N+](=O)[O-])c2)o1 here?
Answer: The inhibition at 200 µg/mL was 0%.

Question: What about the inhibition at 500 µg/mL (Ralstonia solanacearum [3]) of the same molecule?
Answer: The inhibition at 500 µg/mL was 20.1%.

Question: Which results are given for COPPER HYDROXIDE [listing 2 of 2 here]?
Answer: Activity (Ralstonia solanacearum [4]): 100%; Efficacy (Ralstonia solanacearum [5]): 0%; Efficacy (Ralstonia solanacearum [6]): 3.4%; Activity (Ralstonia solanacearum [7]): 100%; Efficacy (Ralstonia solanacearum [8]): 41.9%; Activity (Ralstonia solanacearum [9]): 95%; Activity (Ralstonia solanacearum [10]): 53.3%; Activity (Ralstonia solanacearum [11]): 100%; Activity (Ralstonia solanacearum [12]): 50.3%

Question: What does the source list for COc1ccc(-c2nnc(S(C)(=O)=O)o2)cc1OC?
Answer: inhibition at 200 µg/mL (Ralstonia solanacearum [2]): 6%; inhibition at 500 µg/mL (Ralstonia solanacearum [3]): 10.1%

Question: How did the inhibition at 200 µg/mL (Ralstonia solanacearum [2]) turn out when CCS(=O)(=O)c1nnc(-c2ccc(Cl)c([N+](=O)[O-])c2)o1 was run?
Answer: Its inhibition at 200 µg/mL is 17%.

Question: What about the inhibition at 500 µg/mL (Ralstonia solanacearum [3]) of the same molecule?
Answer: The inhibition at 500 µg/mL was 46%.

Question: Which inhibition at 200 µg/mL (Ralstonia solanacearum [2]) does the source give for CCS(=O)(=O)c1nnc(-c2ccc(OC)c(OC)c2)o1 here?
Answer: The inhibition at 200 µg/mL was 2.8%.

Question: What about the inhibition at 500 µg/mL (Ralstonia solanacearum [3]) of the same molecule?
Answer: The inhibition at 500 µg/mL was 9.3%.

Question: What does the source list for CCS(=O)(=O)c1nnc(-c2ccc(F)cc2F)o1?
Answer: inhibition at 200 µg/mL (Ralstonia solanacearum [2]): 92.3%; EC50 (Ralstonia solanacearum [1]; [19]): 60.3 µg/mL (≈ 220 µM); inhibition at 500 µg/mL (Ralstonia solanacearum [3]): 100%

Question: What does the source list for CS(=O)(=O)c1nnc(-c2ccccc2Br)o1?
Answer: inhibition at 200 µg/mL (Ralstonia solanacearum [2]): 9.9%; inhibition at 500 µg/mL (Ralstonia solanacearum [3]): 14.2%

Question: With CCS(=O)(=O)c1nnc(-c2ccc(C)cc2)o1 as the molecule, how does the inhibition at 200 µg/mL (Ralstonia solanacearum [2]) read?
Answer: The inhibition at 200 µg/mL was 15%.

Question: And the inhibition at 500 µg/mL (Ralstonia solanacearum [3])?
Answer: Its inhibition at 500 µg/mL is 39%.

Question: Which inhibition at 200 µg/mL (Ralstonia solanacearum [2]) does the source give for CCS(=O)(=O)c1nnc(-c2ccc(F)cc2)o1 here?
Answer: The inhibition at 200 µg/mL was 100%.

Question: And the Activity (Ralstonia solanacearum [4])?
Answer: Its Activity is 60%.

Question: And the Efficacy (Ralstonia solanacearum [5])?
Answer: Its Efficacy is 38.3%.

Question: What about the Efficacy (Ralstonia solanacearum [6]) of the same molecule?
Answer: The Efficacy was 59.3%.

Question: What about the Activity (Ralstonia solanacearum [7]) of the same molecule?
Answer: Its Activity is 100%.

Question: And the Efficacy (Ralstonia solanacearum [8])?
Answer: The Efficacy was 85.5%.

Question: And the Activity (Ralstonia solanacearum [9])?
Answer: Its Activity is 40%.

Question: What about the Activity (Ralstonia solanacearum [10]) of the same molecule?
Answer: Its Activity is 13.3%.

Question: What about the “inhibition (INH)” value (Ralstonia solanacearum [13]) of the same molecule?
Answer: The value was 65.3%.

Question: What about the “inhibition (INH)” value (Ralstonia solanacearum [14]) of the same molecule?
Answer: Its value is 71.9%.

Question: What about the EC50 (Ralstonia solanacearum [1]; [19]) of the same molecule?
Answer: The EC50 was 32.1 µg/mL (≈ 125 µM).

Question: And the inhibition at 500 µg/mL (Ralstonia solanacearum [3])?
Answer: Its inhibition at 500 µg/mL is 100%.

Question: And the Activity (Ralstonia solanacearum [11])?
Answer: The Activity was 61.7%.

Question: What about the Activity (Ralstonia solanacearum [12]) of the same molecule?
Answer: Its Activity is 13.3%.

Question: What about the “inhibition (INH)” value (Ralstonia solanacearum [15]) of the same molecule?
Answer: The value was 68.8%.

Question: For CCS(=O)(=O)c1nnc(-c2ccccc2)o1, which inhibition at 200 µg/mL (Ralstonia solanacearum [2]) is on record?
Answer: Its inhibition at 200 µg/mL is 100%.

Question: And the Activity (Ralstonia solanacearum [4])?
Answer: Its Activity is 100%.

Question: What about the Efficacy (Ralstonia solanacearum [5]) of the same molecule?
Answer: The Efficacy was 8.3%.

Question: And the Efficacy (Ralstonia solanacearum [6])?
Answer: Its Efficacy is 12%.

Question: And the Activity (Ralstonia solanacearum [7])?
Answer: Its Activity is 100%.

Question: And the Efficacy (Ralstonia solanacearum [8])?
Answer: The Efficacy was 34.6%.

Question: And the Activity (Ralstonia solanacearum [9])?
Answer: The Activity was 86.7%.

Question: What about the Activity (Ralstonia solanacearum [10]) of the same molecule?
Answer: Its Activity is 60%.

Question: What about the EC50 (Ralstonia solanacearum [1]; [19]) of the same molecule?
Answer: Its EC50 is 39.8 µg/mL (≈ 167 µM).

Question: What about the inhibition at 500 µg/mL (Ralstonia solanacearum [3]) of the same molecule?
Answer: The inhibition at 500 µg/mL was 100%.

Question: What about the Activity (Ralstonia solanacearum [11]) of the same molecule?
Answer: The Activity was 91.7%.

Question: What about the Activity (Ralstonia solanacearum [12]) of the same molecule?
Answer: The Activity was 60%.

Question: With CCS(=O)(=O)c1nnc(-c2ccc(F)c(F)c2)o1 as the molecule, how does the inhibition at 200 µg/mL (Ralstonia solanacearum [2]) read?
Answer: The inhibition at 200 µg/mL was 46.7%.

Question: And the inhibition at 500 µg/mL (Ralstonia solanacearum [3])?
Answer: Its inhibition at 500 µg/mL is 52%.

Question: CS(=O)(=O)c1nnc(Cc2ccc(Cl)cc2)o1 was tested. Which inhibition at 200 µg/mL (Ralstonia solanacearum [2]) did it give?
Answer: Its inhibition at 200 µg/mL is 19.2%.

Question: What about the inhibition at 500 µg/mL (Ralstonia solanacearum [3]) of the same molecule?
Answer: Its inhibition at 500 µg/mL is 31%.

Question: How did the inhibition at 200 µg/mL (Ralstonia solanacearum [2]) turn out when CS(=O)(=O)c1nnc(-c2ccc(F)c(F)c2)o1 was run?
Answer: The inhibition at 200 µg/mL was 11.1%.

Question: And the inhibition at 500 µg/mL (Ralstonia solanacearum [3])?
Answer: Its inhibition at 500 µg/mL is 12%.

Question: Which inhibition (Ralstonia solanacearum [2]) does the source give for Saisentong here?
Answer: Its inhibition is 100%.

Question: What about the Activity (Ralstonia solanacearum [4]) of the same molecule?
Answer: Its Activity is 73.3%.

Question: What about the Efficacy (Ralstonia solanacearum [5]) of the same molecule?
Answer: The Efficacy was 21.7%.

Question: And the Efficacy (Ralstonia solanacearum [6])?
Answer: Its Efficacy is 59.3%.

Question: And the Activity (Ralstonia solanacearum [7])?
Answer: Its Activity is 100%.

Question: What about the Efficacy (Ralstonia solanacearum [8]) of the same molecule?
Answer: The Efficacy was 92.7%.

Question: What about the Activity (Ralstonia solanacearum [9]) of the same molecule?
Answer: The Activity was 40%.

Question: And the Activity (Ralstonia solanacearum [10])?
Answer: Its Activity is 6.7%.

Question: And the inhibition (Ralstonia solanacearum [16])?
Answer: The inhibition was 71.1%.

Question: What about the inhibition (Ralstonia solanacearum [3]) of the same molecule?
Answer: The inhibition was 100%.

Question: What about the Activity (Ralstonia solanacearum [11]) of the same molecule?
Answer: The Activity was 78.3%.

Question: What about the inhibition (Ralstonia solanacearum [17]) of the same molecule?
Answer: Its inhibition is 67.3%.

Question: What about the Activity (Ralstonia solanacearum [12]) of the same molecule?
Answer: Its Activity is 6.7%.

Question: What about the inhibition (Ralstonia solanacearum [18]) of the same molecule?
Answer: Its inhibition is 61.2%.

Question: CCS(=O)(=O)c1nnc(Cc2ccc(Cl)cc2)o1 was tested. Which inhibition at 200 µg/mL (Ralstonia solanacearum [2]) did it give?
Answer: Its inhibition at 200 µg/mL is 18.7%.

Question: What about the inhibition at 500 µg/mL (Ralstonia solanacearum [3]) of the same molecule?
Answer: Its inhibition at 500 µg/mL is 31.4%.
